Assay results from ChEMBL document CHEMBL1138571, “Design, synthesis and evaluation of tetrahydropyran based COX-1/-2 inhibitors” (Eur J Med Chem, 2009).

Legend:
[1] = molecular target: T1, Prostaglandin G/H synthase 1 (Ovis aries, UniProt P05979); assay: Inhibition of ovine COX1
T1 sequence (P05979 whole entry): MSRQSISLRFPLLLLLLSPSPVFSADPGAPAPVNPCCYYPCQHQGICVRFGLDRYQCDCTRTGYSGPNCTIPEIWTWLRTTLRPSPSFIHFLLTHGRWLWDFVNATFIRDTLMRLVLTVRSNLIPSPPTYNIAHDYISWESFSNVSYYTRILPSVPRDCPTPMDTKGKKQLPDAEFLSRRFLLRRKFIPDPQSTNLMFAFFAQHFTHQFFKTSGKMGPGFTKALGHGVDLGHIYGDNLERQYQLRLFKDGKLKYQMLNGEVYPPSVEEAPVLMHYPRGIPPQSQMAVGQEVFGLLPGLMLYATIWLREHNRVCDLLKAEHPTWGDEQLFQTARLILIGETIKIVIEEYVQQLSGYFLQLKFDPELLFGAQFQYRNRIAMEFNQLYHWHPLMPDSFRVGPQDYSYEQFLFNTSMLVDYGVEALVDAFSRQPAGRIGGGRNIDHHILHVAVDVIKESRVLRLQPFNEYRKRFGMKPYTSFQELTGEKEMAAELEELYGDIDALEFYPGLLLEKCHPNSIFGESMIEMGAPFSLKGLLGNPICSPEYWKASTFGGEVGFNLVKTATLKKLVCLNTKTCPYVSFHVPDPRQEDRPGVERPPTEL

[2] = molecular target: T2, Prostaglandin G/H synthase 2 (Ovis aries, UniProt P79208); assay: Inhibition of ovine COX2
T2 sequence (P79208 whole entry): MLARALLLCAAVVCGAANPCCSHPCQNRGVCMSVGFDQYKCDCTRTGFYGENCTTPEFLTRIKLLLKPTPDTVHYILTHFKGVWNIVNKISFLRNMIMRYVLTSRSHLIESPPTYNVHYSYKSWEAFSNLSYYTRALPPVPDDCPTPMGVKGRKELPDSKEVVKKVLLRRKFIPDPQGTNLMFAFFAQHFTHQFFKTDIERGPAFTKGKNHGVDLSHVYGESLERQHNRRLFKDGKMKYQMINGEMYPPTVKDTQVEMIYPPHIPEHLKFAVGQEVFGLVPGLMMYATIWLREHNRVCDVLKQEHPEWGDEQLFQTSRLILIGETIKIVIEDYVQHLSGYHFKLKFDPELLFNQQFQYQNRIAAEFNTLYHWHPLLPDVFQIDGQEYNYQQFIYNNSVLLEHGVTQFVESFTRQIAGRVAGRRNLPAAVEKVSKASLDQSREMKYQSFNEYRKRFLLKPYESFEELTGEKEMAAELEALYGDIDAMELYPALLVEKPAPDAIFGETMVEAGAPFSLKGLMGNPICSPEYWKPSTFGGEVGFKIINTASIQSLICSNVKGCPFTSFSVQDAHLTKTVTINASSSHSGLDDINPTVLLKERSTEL

[3] = molecular target: T3, Prostaglandin G/H synthase 1 (Ovis aries) (UniProt P05979); assay: Inhibition of ovine COX1 at 10 uM
T3 sequence (whole entry): T1 sequence (P05979 whole entry)
How it was run: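 Ovine COX-1 enzyme assay in 96-well format following a standard procedure. Compounds were tested at a single concentration of 10^-5 M, in duplicate. Results are expressed as % inhibition.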

For `C[C@]1(O)C[C@@H](CSC#N)O[C@@H](c2ccc(F)cc2)C1`, the IC50 [1] was over 10 µM, the IC50 [2] was 1 µM and the inhibition [3] was 34%.
`CCSC[C@@H]1C[C@](C)(O)C[C@H](c2ccc([N+](=O)[O-])cc2)O1` was tested, and the IC50 [1] was over 10 µM, the IC50 [2] was over 10 µM and the inhibition [3] was 34%.
With `CCSC[C@@H]1C[C@](C)(O)C[C@H](c2ccc(Cl)cc2)O1` the IC50 [1] was over 10 µM, the IC50 [2] was over 10 µM and the inhibition [3] was 34%.
For `C[C@]1(O)C[C@@H](CSC#N)O[C@@H](c2ccc([N+](=O)[O-])cc2)C1`, the IC50 [1] was over 10 µM, the IC50 [2] was over 10 µM and the inhibition [3] was 29%.
In the case of `CC(C)Cc1ccc(C(C)C(=O)O)cc1` (configuration not stated), the inhibition [3] is reported as 96%.
`CCSC[C@@H]1C[C@](C)(O)C[C@H](c2ccc(F)cc2)O1` showed an IC50 [1] of over 10 µM, an IC50 [2] of under 1 µM and an inhibition [3] of 42%.
`C[C@]1(O)C[C@@H](CSC#N)O[C@@H](c2ccc(Br)cc2)C1` was tested, and the IC50 [1] was over 10 µM, the IC50 [2] was over 10 µM and the inhibition [3] was 32%.
Compound `CCSC[C@@H]1C[C@](C)(O)C[C@H](c2ccc(Br)cc2)O1` has an IC50 [1] of over 10 µM, an IC50 [2] of over 10 µM and an inhibition [3] of 24%.
